Experimental data as given in ChEMBL document CHEMBL1130100, “Stabilized analogs of thymopentin. 3. Evaluation of ketomethylene pseudopeptides for antiarthritic properties” (1997).
“And” between values parts separate entries of the source, which are not always exact repeats. Equal values may be shown once.

Assays:
Type in all cases: functional
Mus musculus [1] = assay: On set and incidence of arthritis in the Mouse Type II collagen model at 0.5 dose mg/kg on day 44, expressed as ratio of number treated to that of control
In short: (§1)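 DBA/1 Lac mice sensitized with bovine type II collagen (100 μg) in Freund's complete adjuvant, ip boost (100 μg) on day 21. Freshly dissolved compound in sterile saline was given iv every second day, day 19 through day 40, groups of 12. A mouse was scored arthritic if erythema or edema was present on any digit, paw or appendage. Incidence reported as number positive of 12.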

Mus musculus [2] = assay: On set and incidence of arthritis in the Mouse Type II collagen model at 0.5 dose mg/kg on day 40, expressed as ratio of number treated to that of control; in short: as §1
Mus musculus [3] = assay: Extent of paw swelling after treatment with thymopentin-5 (TP-5) compound in mouse type II collagen arthritis at a dosage of 1.0 mg/kg on day 30
In short: (§2)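 DBA/1 Lac mice immunized with bovine type II collagen (100 μg) in Freund's complete adjuvant at four to six back sites, then boosted ip (100 μg) on day 21. Dosing was iv in sterile saline every second day from day 19 through day 40, 12 mice per dose. Each hind paw was measured by caliper. Result given as % of untreated swelling after subtracting age-matched normal paw.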

Mus musculus [4] = assay: On set and incidence of arthritis in the Mouse Type II collagen model at 0.5 dose mg/kg on day 37, expressed as ratio of number treated to that of control; in short: as §1
Mus musculus [5] = assay: On set and incidence of arthritis in the Mouse Type II collagen model following 0.5 mg/kg on day 30.; in short: as §1
Mus musculus [6] = assay: On set and incidence of arthritis in the Mouse Type II collagen model at 0.5 dose mg/kg on day 44, expressed as number of mice treated out of 12 tested; in short: as §1
Mus musculus [7] = assay: Extent of paw swelling after treatment with thymopentin-5 (TP-5) compound in the Mouse Type II collagen arthritis at a dosage of 1.0 mg/kg on day 44; in short: as §2
Mus musculus [8] = assay: On set and incidence of arthritis in the Mouse Type II collagen model at 0.5 dose mg/kg on day 37, expressed as number of mice treated out of 12 tested; in short: as §1
Mus musculus [9] = assay: On set and incidence of arthritis in the Mouse Type II collagen model at 0.5 dose mg/kg on day 40, expressed as number of mice treated out of 12 tested; in short: as §1
Rattus norvegicus [10] = assay: extent of paw swelling following treatment with the compound in the rat adjuvant arthritis model observed on day 19 at 0.050 mg/kg dose; details: dose 0.05 mg/kg
In short: (§3)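 Rat adjuvant arthritis with iv dosing every second day, starting 2 days before the adjuvant/antigen challenge. Initial doses ranged 0.05 to 0.50 mg/kg, eight rats per dose. Each hind paw was measured by caliper. Swelling minus age-matched normal paw, expressed as % of untreated animals.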

Rattus norvegicus [11] = assay: extent of paw swelling following treatment with the compound in the rat adjuvant arthritis model observed on day 16 at 0.050 mg/kg dose; details: dose 0.05 mg/kg; in short: as §3
Rattus norvegicus [12] = assay: extent of paw swelling following treatment with the compound in the rat adjuvant arthritis model observed on day 12 at 0.050 mg/kg dose; details: dose 0.05 mg/kg; in short: as §3
Mus musculus [13] = assay: Extent of paw swelling after treatment with thymopentin-5 (TP-5) compound in the Mouse Type II collagen arthritis at a dosage of 0.01 mg/kg on day 44; details: 0.01 mg/kg; in short: as §2
Mus musculus [14] = assay: On set and incidence of arthritis in the Mouse Type II collagen model at 0.5 dose mg/kg on day 30, expressed as ratio of number treated to that of control; in short: as §1
Mus musculus [15] = assay: Extent of paw swelling after treatment with thymopentin-5 (TP-5) compound in the Mouse Type II collagen arthritis at a dosage of 0.5 mg/kg on day 40; in short: as §2
Mus musculus [16] = assay: On set and incidence of arthritis in the Mouse Type II collagen model at 0.5 dose mg/kg on day 40, expressed as ratio of number treated to that of control:12 animals tested; in short: as §1
Mus musculus [17] = assay: Extent of paw swelling after treatment with thymopentin-5 (TP-5) compound in the Mouse Type II collagen arthritis at a dosage of 0.5 mg/kg on day 30; in short: as §2
Mus musculus [18] = assay: Extent of paw swelling after treatment with thymopentin-5 (TP-5) compound in the Mouse Type II collagen arthritis at a dosage of 0.5 mg/kg on day 37; in short: as §2
Mus musculus [19] = assay: Extent of paw swelling after treatment with thymopentin-5 (TP-5) compound in the Mouse Type II collagen arthritis at a dosage of 0.5 mg/kg on day 44; in short: as §2
Rattus norvegicus [20] = assay: extent of paw swelling following treatment with the compound in the rat adjuvant arthritis model observed on day 16 at 0.05 mg/kg dose; in short: as §3
Rattus norvegicus [21] = assay: extent of paw swelling following treatment with the compound in the rat adjuvant arthritis model observed on day 19 at 0.05 mg/kg dose; in short: as §3
Rattus norvegicus [22] = assay: extent of paw swelling following treatment with the compound in the rat adjuvant arthritis model observed on day 12 at 0.05 mg/kg dose; in short: as §3
Mus musculus [23] = assay: Extent of paw swelling after treatment with thymopentin-5 (TP-5) compound in the Mouse Type II collagen arthritis at 1 mg/kg on day 30.; details: 1 mg/kg; in short: as §2

Row | Structure (SMILES) | No. of mice (Mus musculus [1]) | No. of mice (Mus musculus [2]) | No. of mice (Mus musculus [4]) | No. of mice (Mus musculus [5]; 0.5 mg/kg) | No. of mice (Mus musculus [6]) | No. of mice (Mus musculus [8]) | further results
1 | CC(CC(=O)[C@H](CC(=O)O)NC(=O)C(CCCCN)NC(=O)[C@@H](N)CCCN=C(N)N)C(=O)NC(Cc1ccccc1)C(=O)O (stereo in doubt; 3e-A) | 12 | 11 | 9 | 5 |  |  | Paw swelling (Mus musculus [3]; 1 mg/kg): 88% and 57% and 73% and 75%
2 | CCCC[C@H](NC(=O)[C@@H](N)CCCN=C(N)N)C(=O)N[C@@H](CC(=O)O)C(=O)N[C@H](C(=O)C[C@@H](Cc1ccccc1)C(=O)O)C(C)C (stereo in doubt; 1c-B) |  |  |  | 8 | 12 | 11 | Paw swelling (Mus musculus [7]): 100%; No. of mice (Mus musculus [9]): 11
3 | CCCC[C@H](NC(=O)[C@@H](N)CCCN=C(N)N)C(=O)N[C@@H](CC(=O)O)C(=O)N[C@H](C(=O)C[C@@H](Cc1ccccc1)C(=O)O)C(C)C (stereo in doubt; 1c-A) |  |  |  | 5 | 8 | 9 | No. of mice (Mus musculus [9]): 10; Paw swelling (Rattus norvegicus [10]): 100%; Paw swelling (Rattus norvegicus [11]): 100%; Paw swelling (Rattus norvegicus [12]): 0%; Paw swelling (Mus musculus [13]): 66% and 69% and 70% and 63%
4 | CCCC[C@H](NC(=O)[C@@H](N)CCCN=C(N)N)C(=O)N[C@@H](CC(=O)O)C(=O)C[C@H](C)C(=O)O | 12 | 11 | 11 |  |  |  | Paw swelling (Mus musculus [7]): 100%; No. of mice (Mus musculus [5]): 8
5 | CC(C)[C@H](CC(=O)[C@H](CC(=O)O)NC(=O)[C@H](CCCCN)NC(=O)[C@@H](N)CCCN=C(N)N)C(=O)N[C@@H](Cc1ccccc1)C(=O)O (stereo in doubt; 3a-B) | 12 | 12 | 11 |  |  |  | Paw swelling (Mus musculus [3]): 100%; No. of mice (Mus musculus [14]): 8
6 | CC(C)[C@H](NC(=O)[C@H](CC(=O)O)NC(=O)[C@H](CCCCN)NC(=O)[C@@H](N)CCCN=C(N)N)C(=O)C[C@@H](Cc1ccccc1)C(=O)O |  |  |  |  | 7 | 7 | Paw swelling (Mus musculus [15]): 93%; No. of mice (Mus musculus [16]): 8; Paw swelling (Mus musculus [17]): 100%; No. of mice (Mus musculus [5]): 5; Paw swelling (Mus musculus [18]): 100%; Paw swelling (Mus musculus [19]): 53%
7 | CCCC[C@@H](C(=O)N[C@@H](CC(=O)O)C(=O)N[C@H](C(=O)C[C@H](C(=O)O)C(C)C)C(C)C)N(C)C(=O)[C@@H](N)CCCN=C(N)N (stereo in doubt; 1m-B) | 12 | 11 | 11 | 8 |  |  | Paw swelling (Rattus norvegicus [20]): 100%; Paw swelling (Rattus norvegicus [21]): 100%; Paw swelling (Rattus norvegicus [22]): 0%; Paw swelling (Mus musculus [23]): 100%
8 | CC(CC(=O)[C@H](CC(=O)O)NC(=O)C(CCCCN)NC(=O)[C@@H](N)CCCN=C(N)N)C(=O)NC(Cc1ccccc1)C(=O)O (stereo in doubt; 3e-B) |  | 10 | 11 | 10 |  |  | Paw swelling (Mus musculus [3]; 1 mg/kg): 100% and 68% and 77%
